CHO parental Ca – counter-screen for OX1R antagonists: effect in parental CHO cells | parental CHO-K1, ATP-induced calcium, Fluo-8 fluorescence | inhibition, % at 5.6 µM | 330,000 compounds, 0.63% hits | AID 463079;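 active = inhibition above that plate's mean sample inhibition plus 3 SD, cut at about 26% in these data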;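 note: 0% = ATP-challenged DMSO wells and 100% = DMSO wells without ATP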
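Test system: untransfected parental CHO cell line; also added: ATP stimulus; dosing: 5.6 µM, single dose; signal: calcium-sensitive Fluo-8 fluorescence; measure: percent inhibition of ATP-evoked calcium rise, normalized to controls; benchmarks: low control ATP plus DMSO, high control DMSO only; replication: one well per compound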
TAAR1 antag – human TAAR1 antagonism | Q96RJ0 | CHO RD-HGA16 TAAR1, Fluo-8 calcium fluorescence, antagonist | inhibition, % at 3 µM | 360,000 compounds, 1.5% hits;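 active = inhibition above a per-plate cutoff, the mean inhibition of test compounds on that plate plus 3 SD, cut at about 49% in these data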;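 note: 0% = DMSO plus EC80 beta-PEA response and 100% = DMSO alone without agonist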
Target sequence (Q96RJ0 whole entry, looked up): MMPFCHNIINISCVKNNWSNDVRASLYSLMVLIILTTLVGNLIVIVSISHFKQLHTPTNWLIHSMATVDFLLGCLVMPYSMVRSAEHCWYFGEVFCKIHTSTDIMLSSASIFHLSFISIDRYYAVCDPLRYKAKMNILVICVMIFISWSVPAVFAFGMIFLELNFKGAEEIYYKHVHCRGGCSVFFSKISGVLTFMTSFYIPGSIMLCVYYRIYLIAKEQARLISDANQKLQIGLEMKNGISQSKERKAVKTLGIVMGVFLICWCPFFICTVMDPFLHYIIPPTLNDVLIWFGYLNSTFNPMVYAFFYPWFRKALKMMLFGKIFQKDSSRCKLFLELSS
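System: CHO RD-HGA16 cells bearing hTAAR1. Reagent: EC80 β-phenethylamine stimulus. Schedule: seeding 17-24 h prior, 75-min 37 °C, 30-min RT dye loading. Signal: Fluo-8 intracellular calcium dye fluorescence, real-time kinetic reads. Read-out: % inhibition from peak post-agonist over basal fluorescence ratio. Benchmarks: vehicle wells and EC80 agonist wells. Replicates: n of 1.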
GPR7 antag – blocks human GPR7 receptor signaling; P48145; GPR7-expressing cells, fluorescence antagonist assay; inhibition, % at 4.4 µM; 290,000 compounds, 1.1% hits; in the data active = inhibition above about 16%, passing the limit was not always enough;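 note: cells stimulated with the agonist NPW; 0% = agonist with vehicle and 100% = vehicle without agonist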
Target sequence (P48145 whole entry, looked up): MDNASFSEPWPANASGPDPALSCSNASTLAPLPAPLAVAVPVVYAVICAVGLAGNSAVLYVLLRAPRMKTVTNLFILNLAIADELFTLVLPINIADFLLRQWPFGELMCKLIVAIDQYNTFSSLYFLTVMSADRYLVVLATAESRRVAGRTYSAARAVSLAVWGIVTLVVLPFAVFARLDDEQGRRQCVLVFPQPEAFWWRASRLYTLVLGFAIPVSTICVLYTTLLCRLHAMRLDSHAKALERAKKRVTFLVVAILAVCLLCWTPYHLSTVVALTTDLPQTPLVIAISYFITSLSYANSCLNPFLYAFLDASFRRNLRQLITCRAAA
TAAR1 ag – human TAAR1 agonism | Q96RJ0 | activation, % at 3 µM | AID 624467 | CHO RD-HGA16 TAAR1, Fluo-8 calcium fluorescence; vehicle wells 0%, saturating PEA agonist 100% | 360,000 compounds, 0.99% hits;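 active = activation above the mean activation of all test compounds in the run plus 3 SD, cut at about 38% in these data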
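System: CHO RD-HGA16 cells carrying human TAAR1 plus Gα16; Incubation: 17-24 h seeding, 75 min 37 °C dye, 30 min RT; Measured by: Fluo-8 fluorescence, 5 s baseline then 140 s kinetic read; Control set: DMSO and PEA EC100; Replication: single well for each compound.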
OX1R antag-1 – blocks the human orexin 1 receptor. O43613. OX1R-expressing cells, FRET antagonist read-out. inhibition, % at 6.6 µM. 330,000 compounds, 1.8% hits. AID 485270; in the data active = inhibition mostly above about 38%, no sharp cut-off; inactive = mostly below about 40%;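 note: 0% = agonist challenge alone and 100% = reference antagonist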
OX1R antag-2 – blocks the human orexin 1 receptor. O43613. CHO/OX1R cells, Fluo-8 calcium fluorescence, orexin A. inhibition, % at 5 µM. 330,000 compounds, 0.43% hits. AID 434989;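 active = inhibition above its plate's threshold, mean inhibition of all tested compounds on the plate plus 3 SD, cut at about 37% in these data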;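 note: 0% = orexin A challenge wells and 100% = SB-334867-A antagonist wells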
OX1R Fluo8 conf – confirmation of human orexin 1 receptor antagonists. AID 492963. CHO/OX1R cells, orexin A calcium Fluo-8 fluorescence. 1,100 compounds, 38% hits. inhibition, % at 5 µM. shares compounds with OX1R antag-2; in the data active = inhibition above about 29%;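 note: 0% = agonist challenge alone and 100% = reference antagonist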
CHO Ca counter – signal in parental CHO cells, OX1R antagonist counter-screen; shares compounds with OX1R antag-2; parental CHO-K1, ATP-induced calcium, Fluo-8 fluorescence; inhibition, % at 5.6 µM; 1,100 compounds, 9.3% hits; AID 492965;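 active = inhibition above a per-plate limit, the mean inhibition of that plate's test compounds plus 3 SD, cut at about 25% in these data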;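 note: 0% = ATP challenge with DMSO and 100% = DMSO without ATP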
OX1R HTRF confirm – OX1R (human) antagonism, HTRF confirmed; AID 492964; shares compounds with OX1R antag-1; OX1R-expressing cells, HTRF antagonist assay; 1,800 compounds, 49% hits; inhibition, % at 6.6 µM; in the data active = inhibition above about 55%;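 note: CHO cells expressing OX1R stimulated with orexin A at about EC80; 0% = agonist challenge alone and 100% = reference antagonist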
CHO-K1 HTRF cnt – counter-screen: parental CHO-K1 HTRF response; AID 493232; shares compounds with OX1R antag-1; inhibition, % at 6.6 µM; 1,800 compounds, 48% hits; parental CHO-K1 cells, HTRF counterscreen; in the data active = inhibition above about 17%;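 note: 0% = agonist challenge with vehicle and 100% = vehicle alone without agonist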
* marks the source's active call; other numbers are inactive results; / = not tested or not shown. A selection: hits, their analogues and other compounds. The true share with any hit is near 4.6%.

SMILES	CHO parental Ca	TAAR1 antag	GPR7 antag	TAAR1 ag	OX1R antag-1	OX1R antag-2	OX1R Fluo8 conf	CHO Ca counter	OX1R HTRF confirm	CHO-K1 HTRF cnt
CC1C(=O)Nc2ccc(S(=O)(=O)NCCc3ccc(Cl)cc3)cc2NC1=O (centres undefined)	-4	-1	-1	8	18	-29	/	/	/	/
O=[N+]([O-])c1ccc(Cl)cc1CNc1ccc(F)c(F)c1	-11	6	-13	-1	21	38	1	-4	/	/
Cc1cc(=O)[nH]c(SCC(=O)Nc2ccc(Br)cc2)c1C#N	4	-5	2	15	93*	42*	18	15	40	13
COc1ccc(CN2C[C@@H](CO)O[C@@H](n3cnc4c(NC5CCC5)ncnc43)C2)cc1	/	-11	/	2	/	/	/	/	/	/
CN(Cc1c(C(=O)N/N=C/c2ccccc2)nnn1-c1nonc1N)c1ccccc1	-12	8	-13	2	72*	58*	36*	0	83*	4
O=C1c2ccccc2[C@@H]2Cc3csc[n+]3[C@H]12	/	7	/	4	/	/	/	/	/	/
O=C(Nc1ccc(Cl)c(Cl)c1)c1cccc(S(=O)(=O)NCc2cccnc2)c1	-3	25	30*	35	67*	36	38*	55*	77*	5
COc1ccccc1Nc1nc(N)nc(-c2cc3ccccc3o2)n1	-12	9	-1	17	77*	38	31*	-11	65*	1
Cc1ccc(N(CC(=O)NCCc2ccccc2)S(=O)(=O)c2c(C)noc2C)cc1	-26	11	0	9	85*	70*	44*	-31	82*	-23
CC1CC(C)CN(C(=O)Nc2ccccc2F)C1 (centres undefined)	-11	-13	-13	1	4	0	/	/	/	/
Cc1ccc([C@@H]2CC=C(C(=O)O)[C@H](c3cccc(Cl)c3)N2S(=O)(=O)c2ccccc2C)cc1	2	38	/	2	86*	81*	48*	-1	89*	4
CN(C)c1ccc(/C=N/NC(=O)c2nnn(-c3nonc3N)c2CN(C)c2ccccc2)cc1	0	15	6	2	26	2	/	/	/	/
CCCc1c(-c2ccccc2OC)ncn1CCc1ccccc1OC	/	21	/	32	/	/	/	/	/	/
COc1ccc(/C=N/NC(=O)c2nnn(-c3nonc3N)c2CN(C)c2ccccc2)cc1	-5	-8	0	12	50*	44*	31*	3	83*	2
O=C(Nc1ccccc1)[C@@H]1CCCN1S(=O)(=O)c1ccc(Cl)cc1	-15	-13	/	3	62*	45*	39*	-12	78*	8
CN1C(=O)NC(c2ccc(Cl)cc2)C2=C1CC(C)(C)CC2=O (centres undefined)	-8	6	2	9	4	-14	/	/	/	/
CC(C)Oc1cccc(NC(=O)C2(C)CCCN2C(=O)C(C)C)c1 (centres undefined)	/	-6	/	0	/	/	/	/	/	/
Cc1cn([C@H]2C[C@H](O)[C@@H](CNC(=O)[C@@H]3CCCN3Cc3ccccc3)O2)c(=O)[nH]c1=O	/	11	/	0	/	/	/	/	/	/
COc1ccc(Br)cc1/C=C/C(=O)Nc1ccc2ccccc2c1	-5	22	-5	3	91*	46*	29	-4	89*	9
CCOc1ccc(/C=N/NC(=O)c2cc3c(OC)cc(OC)cc3[nH]2)cc1OC	-17	34	-20	10	81*	35	42*	0	89*	15
Cc1ccc(NC(=O)c2cccc(S(=O)(=O)N3CCc4ccccc4C3)c2)nc1	-20	19	/	2	39*	32	-6	-12	36	4
CNc1nc(Nc2ccc(C)c(Cl)c2)c2cnn(C)c2n1	-16	29	-2	13	84*	33	9	-7	84*	12
Cc1cccc(OCCCC(=O)Nc2ccc(Cl)c(S(=O)(=O)N3CCOCC3)c2)c1	-12	27	/	7	7	35	7	8	/	/
C[C@@H]1CN([C@H](C)CO)C(=O)CCCn2nncc2CO[C@@H]1CN(C)C(=O)Nc1ccccc1	/	7	/	1	/	/	/	/	/	/
CCOC(=O)c1nn(-c2ccccc2)cc1O	-6	-2	-4	-1	-6	-3	/	/	/	/
SMILES	CHO parental Ca	TAAR1 antag	GPR7 antag	TAAR1 ag	OX1R antag-1	OX1R antag-2	OX1R Fluo8 conf	CHO Ca counter	OX1R HTRF confirm	CHO-K1 HTRF cnt
NNC(=O)c1cc2sccc2s1	-27	6	-7	3	87*	91*	1	18	22	4
c1ccc(Cc2cnc(N3CCN(Cc4cccc(-c5ccsc5)n4)CC3)nc2)cc1	/	-24	/	1	/	/	/	/	/	/
COc1ccccc1NC(=O)[C@@H]1CCCN1S(=O)(=O)c1ccc(Cl)cc1	-11	-13	/	5	58*	48*	52*	-27	70*	-22
CCOC(=O)Nc1ccc2c(c1)N(C(=O)CN1CCN(C)CC1)c1ccccc1S2	-16	4	-1	16	-2	-17	/	/	/	/
COc1cccc(-c2cc3nc(-c4ccccc4)cc(N4CCC5(CC4)OCCO5)n3n2)c1	-13	33	-8	-1	43*	46*	18	-2	53	10
Cc1ccc(Cn2nc(C)cc2C(=O)Nc2ccc(Cl)cc2)cc1	-19	-4	-4	9	56*	44	28	-14	62*	11
Cc1c(-n2c(O)c(C3=c4ccccc4=NC3=O)sc2=O)c(=O)n(-c2ccccc2)n1C	-6	6	-8	13	15	-13	/	/	/	/
Cc1cnc(NC(=O)c2cc3c(C)nn(-c4ccccc4)c3s2)s1	-27	9	8	4	56*	77*	73*	-8	93*	12
CN(C)/C=C/C1=C([N+](=O)[O-])C(c2cccc([N+](=O)[O-])c2)NC(=O)N1 (centres undefined)	-8	-11	-8	-1	88*	36	0	1	37	29*
O=C(N[C@H](C(=O)N1CCC[C@H]1C(=O)NCc1ccccc1)c1ccccc1)c1ccc(Cl)cc1Cl	/	5	/	0	/	/	/	/	/	/
CC(C)c1ccc(CN(C)C(=O)c2ccc(S(=O)(=O)NCc3ccco3)cc2)cc1	-9	33	/	14	42*	44*	25	25*	42	-4

Bioassay records deposited in PubChem by The Scripps Research Institute Molecular Screening Center.
